Results as given in ChEMBL document CHEMBL3351774, “Inhibitory activities of propolis and its promising component, caffeic acid phenethyl ester, against amyloidogenesis of human transthyretin” (J Med Chem, 2014).
Activity calls are given as the source filed them. The calls are words filed in the database; no cut-off is given here.

Key:
[1] = tested on: Transthyretin (Homo sapiens), P02766 [V50M]; test: Competitive binding to TTR V30M mutant (unknown origin) expressed in Escherichia coli at 1 to 80 uM by fluorescence assay
Outline: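 Thioflavin T competition check: preformed V30M fibrils (10 μM V30M with 66.8 μM thioflavin T, 37 °C, 72 h) were mixed with compounds at 0−80 μM final, with 20 μM thioflavin T and 200 mM Tris-HCl pH 8.0 final. Emission 460−700 nm was recorded with excitation at 440 nm.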

Transthyretin [2] = target: Transthyretin (Homo sapiens, UniProt P02766, V50M); test: (§1) Inhibition of TTR V30M mutant (unknown origin) expressed in Escherichia coli assessed as inhibition of amyloid fibril formation by fluorescence assay
Outline: (§2)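 Compounds were tested at 2.5−80 μM with at least four concentrations. EC50 came from a four-parameter logistic least-squares fit. Standard deviations and p values were taken from triplicate experiments.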

[3] = tested on: Transthyretin (Homo sapiens), P02766 [V50M]; test: Displacement of ANS from TTR V30M mutant (unknown origin) expressed in Escherichia coli at 1 to 50 uM after 5 mins by fluorescence assay
Outline: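 ANS displacement on 2 μM Ni-NTA-purified V30M in 50 mM Tris-HCl pH 7.4, 150 mM NaCl at 298 K. ANS and compound were added in sequence, stirred and equilibrated 5 min. Dilution stayed below 0.4%. Emission 400−540 nm was read with excitation at 280 nm.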

[4] = tested on: Transthyretin (Homo sapiens), P02766 [V50M]; test: Inhibition of TTR V30M mutant (unknown origin) expressed in Escherichia coli assessed as inhibition of amyloid fibril formation at 20 uM by fluorescence assay
Outline: as §2, with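 “Acid-mediated aggregation of 10 μM Ni-NTA-purified V30M, read by thioflavin T fluorescence at 484 nm (excitation 440 nm). Compounds” for “Compounds”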

[5] = tested on: Transthyretin (Homo sapiens), P02766 [V50M]; test: Inhibition of acid-mediated dissociation of TTR V30M mutant (unknown origin) expressed in Escherichia coli after 30 mins by SDS-PAGE
Outline: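 V30M in 20 mM Tris-Cl pH 8.0, 150 mM NaCl was preincubated with compound (ethanol stock) for 30 min at room temperature. Four volumes of 0.1 M sodium acetate pH 4.5 were then added, and the sample was held at 310 K for 8 days (7.3 μM protein; compound 7.3 or 36.5 μM final). Glutaraldehyde cross-linking ran 5 min and was stopped with borohydride. Bands were resolved by 15% SDS-PAGE and silver-stained.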

[6] = tested on: Transthyretin (Homo sapiens), P02766 [V50M]; test: Inhibition of TTR V30M mutant (unknown origin) expressed in Escherichia coli assessed as inhibition of amyloid fibril formation at 5 uM by fluorescence assay
Outline: as §2, with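 “Acid-mediated aggregation of 10 μM Ni-NTA-purified V30M, read by thioflavin T fluorescence at 484 nm (excitation 440 nm). Compounds” for “Compounds”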

[7] = tested on: Transthyretin (Homo sapiens), P02766 [V50M]; test: Inhibition of TTR V30M mutant (unknown origin) expressed in Escherichia coli assessed as inhibition of amyloid fibril formation at 10 uM by fluorescence assay
Outline: as §2, with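 “Acid-mediated aggregation of 10 μM Ni-NTA-purified V30M, read by thioflavin T fluorescence at 484 nm (excitation 440 nm). Compounds” for “Compounds”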

[8] = tested on: Transthyretin (Homo sapiens), P02766 [V50M]; test: Inhibition of TTR V30M mutant (unknown origin) expressed in Escherichia coli assessed as inhibition of amyloid fibril formation at 40 uM by fluorescence assay
Outline: as §2, with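 “Acid-mediated aggregation of 10 μM Ni-NTA-purified V30M, read by thioflavin T fluorescence at 484 nm (excitation 440 nm). Compounds” for “Compounds”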

[9] = tested on: Transthyretin (Homo sapiens), P02766 [V50M]; test: Inhibition of TTR V30M mutant (unknown origin) expressed in Escherichia coli assessed as inhibition of amyloid fibril formation at 80 uM by fluorescence assay
Outline: as §2, with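 “Acid-mediated aggregation of 10 μM Ni-NTA-purified V30M, read by thioflavin T fluorescence at 484 nm (excitation 440 nm). Compounds” for “Compounds”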

[10] = tested on: Transthyretin (Homo sapiens), P02766 [V50M]; test: as §1; outline: as §2
Transthyretin [11] = target: Transthyretin (Homo sapiens, UniProt P02766, I104T); test: Inhibition of TTR I84T mutant (unknown origin) expressed in Escherichia coli assessed as inhibition of amyloid fibril formation by fluorescence assay
Transthyretin [12] = target: Transthyretin (Homo sapiens, UniProt P02766, L75P); test: Inhibition of TTR L55P mutant (unknown origin) expressed in Escherichia coli assessed as inhibition of amyloid fibril formation by fluorescence assay

Row | SMILES | Activity [1] | EC50 (Transthyretin [2]; read-out: EC50) [µM] | inhibition [4] [%] | further results
1 | COc1ccc(/C=C/C(=O)OCCc2ccccc2)cc1O | inactive | 11 | – | –
2 | COc1ccc(/C=C/C(=O)OCCc2ccccc2)cc1OC | inactive | 58 | – | –
3 | COc1cc(/C=C/C(=O)OCCc2ccccc2)ccc1O | inactive | 7.9 | < 20 | Activity [3]: Active; inhibition [5]: Dose-dependent effect
4 | COc1ccc(CC(C)C(C)Cc2ccc(OC)c(OC)c2)cc1OC (stereo not drawn) | – | – | < 20 | EC50 (Transthyretin [2]): Not Active
5 | CCCCCCCCOC(=O)/C=C/c1ccc(O)c(O)c1 | – | – | 47 | inhibition [6]: 27%; inhibition [7]: 44%; inhibition [8]: 49%; inhibition [9]: 53%
6 | COc1cc(CNC(=O)CCCC/C=C/C(C)C)ccc1O | – | – | < 20 | –
7 | COc1cc(C[C@H]2COC(=O)[C@@H]2Cc2ccc(O)c(OC)c2)ccc1O | – | – | < 12 | –
8 | O=C(/C=C/c1ccc(O)c(O)c1)O[C@@H]1C[C@](O)(C(=O)O)C[C@@H](O)[C@H]1O | – | – | – | inhibition [10]: inactive
9 | O=C(/C=C/c1ccccc1)OCCc1ccccc1 | – | – | – | inhibition [10]: inactive
10 | O=C(O)c1cc(-c2ccc(F)cc2F)ccc1O | – | – | < 20 | –
11 | O=C1OC[C@H](Cc2cccc(O)c2)[C@H]1Cc1cccc(O)c1 | – | – | < 20 | –
12 | OC[C@H](Cc1cccc(O)c1)[C@H](CO)Cc1cccc(O)c1 | – | – | < 20 | –
13 | c1cc2c(cc1[C@H]1OC[C@H]3[C@@H]1CO[C@@H]3c1ccc3c(c1)OCO3)OCO2 | – | – | < 20 | –
14 | O=C(/C=C/c1ccc(O)c(O)c1)OCc1ccccc1 [BENZYL CAFFEATE] | Active | 16 | – | –
15 | O=C(/C=C/c1ccc(O)c(O)c1)OCCc1ccccc1 [CAFFEIC ACID PHENETHYL ESTER] | inactive | 8.6 | < 20 | Activity [3]: Active
16 | O=C(O)/C=C/c1ccc(O)c(O)c1 [CAFFEIC ACID] | inactive | 97 | – | –
17 | COc1cc(CC(C)C(C)Cc2ccc(O)c(OC)c2)ccc1O (stereo not drawn) [DIHYDROGUAIARETIC ACID] | inactive | 6.3 | < 20 | Activity [3]: Active
18 | CCOC(=O)/C=C/c1ccc(O)c(O)c1 [ETHYL CAFFEATE] | inactive | 23 | < 20 | Activity [3]: Active
19 | COC(=O)/C=C/c1ccc(O)c(O)c1 [METHYLCAFFEATE] | inactive | 67 | – | –
20 | CC(Cc1ccc(O)c(O)c1)C(C)Cc1ccc(O)c(O)c1 (stereo not drawn) [NORDIHYDROGUAIARETIC ACID] | inactive | 7.3 | < 20 | Activity [3]: Active; EC50 (Transthyretin [11]): 8.5 µM; EC50 (Transthyretin [12]): 12.6 µM
21 | CC(C)=CCOC(=O)/C=C/c1ccc(O)c(O)c1 [PRENYL CAFFEATE] | inactive | 21 | < 20 | –
22 | O=C(/C=C/c1ccc(O)c(O)c1)O[C@H](Cc1ccc(O)c(O)c1)C(=O)O [ROSMARINIC ACID] | inactive | 8.6 | – | –
